Measurements as given in the RNAGym collection of RNA variant scans (doi:10.1038/s41586-018-0170-7).

B1: tRNA (parent)
chain: GUUCCGUUGGCGUAAUGGUAACGCGUCUCCCUCCUAAGGAGAAGACUGCGGGUUCGAGUCCCGUACGGAACG

Variants of: B1
Test: yeast fitness, log relative to wild type (ln ratio); higher = fitter; tRNA-Arg(CCU), competitive growth, 37 C, 1 M NaCl
Outline: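 For each genotype, fitness is defined as the natural log of its generation number over the wild type's. The tRNA-Arg(CCU) variant library was on a HIS3 centromeric plasmid in BY4742 with the chromosomal gene removed, and pools were first grown 4 generations in SC-HIS at 30 °C and then ~6.5 generations (~26.5 h) in SC-HIS 1M NaCl at 37 °C. Generations were calculated from OD-scaled log2 output/input frequency, weighted by inverse variance across replicates, using counts from 125 bp paired-end Illumina sequencing.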

Row | Variant | yeast fitness (ln)
1 | GCUCCUUUGGCGUAAUGGUAACGCGUCUCCCUCCUAAGGAGACGACUGCGGGUUCGAGUCCCGUAUGGGGUG [U2C G6U A43C C66U A69G A70G C71U] | -0.352
2 | GUUCCUUUGGCGUAAUGGUAACGCGUCUCCCUCCUAAGGAGACGAUUGCGGGUUCGAGUCCCGUACGGGUUG [G6U A43C C46U A69G A70U C71U] | -0.438
3 | AUUCCGUUGGCGUAAUGGUAACGCGUCUCCCUCCUAAGGAGAAGACUGCGGGUUCGAGUCCCGUACGGAACG [G1A] | -0.0233
4 | AGUCCAUUGGCGUAAUGGUAACGCGUCUCCCUCCUAAGGAGACGAUUGCGGGUUCGAGUCCCGUAAGGAGUG [G1A U2G G6A A43C C46U C66A A70G C71U] | -0.169
5 | GCUCCGUUGGCGUAAUGGUAACGCGUCUCCCUCCUAAGGAGACGAUUGCGGGUUCGAGUCCCGUAUGGAUUG [U2C A43C C46U C66U A70U C71U] | -0.198
6 | GUUCCGUUGGCGUAAUGGUAACGCGUCUCCCUCCUAAGGAGACGACUGCGGGUUCGAGUCCCGUAUGGGACG [A43C C66U A69G] | -0.174
7 | GGUCCAUUGGCGUAAUGGUAACGCGUUUCCCUCCUAAGGAGACGAUUGCGGGUUCGAGUCCCGUAUGGGGUG [U2G G6A C27U A43C C46U C66U A69G A70G C71U] | -0.289
8 | GCUCCGUUGGCGUAAUGGUAACGCGUCUCCCUCCUAAGGAGACGACUGCGGGUUCGAGUCCCGUAUGGAUCG [U2C A43C C66U A70U] | -0.0776
9 | AUUCCGUUGGCGUAAUGGUAACGCGUCUCCCUCCUAAGGAGACGAUUGCGGGUUCGAGUCCCGUAAGGGAUG [G1A A43C C46U C66A A69G C71U] | -0.216
10 | ACUCCGUUGGCGUAAUGGUAACGCGUCUCCCUCCUAAGGAGACGAUUGCGGGUUCGAGUCCCGUAUGGAUUG [G1A U2C A43C C46U C66U A70U C71U] | -0.202
11 | ACUCCGUUGGCGUAAUGGUAACGCGUCUCCCUCCUAAGGAGAAGAUUGCGGGUUCGAGUCCCGUAAGGGGUG [G1A U2C C46U C66A A69G A70G C71U] | -0.273
12 | AUUCCGUUGGCGUAAUGGUAACGCGUUUCCCUCCUAAGGAGAAGACUGCGGGUUCGAGUCCCGUACGGGAUG [G1A C27U A69G C71U] | -0.0706
13 | GUUCCUUUGGCGUAAUGGUAACGCGUUUCCCUCCUAAGGAGAAGAUUGCGGGUUCGAGUCCCGUAUGGGGUG [G6U C27U C46U C66U A69G A70G C71U] | -0.321
14 | GCUCCGUUGGCGUAAUGGUAACGCGUUUCCCUCCUAAGGAGAAGAUUGCGGGUUCGAGUCCCGUAAGGAGUG [U2C C27U C46U C66A A70G C71U] | -0.181
15 | GGUCCUUUGGCGUAAUGGUAACGCGUUUCCCUCCUAAGGAGAAGAUUGCGGGUUCGAGUCCCGUAAGGAGCG [U2G G6U C27U C46U C66A A70G] | -0.376
16 | ACUCCGUUGGCGUAAUGGUAACGCGUCUCCCUCCUAAGGAGAAGACUGCGGGUUCGAGUCCCGUACGGGUUG [G1A U2C A69G A70U C71U] | -0.321
17 | AUUCCUUUGGCGUAAUGGUAACGCGUCUCCCUCCUAAGGAGACGACUGCGGGUUCGAGUCCCGUAAGGAGCG [G1A G6U A43C C66A A70G] | -0.135
18 | GUUCCUUUGGCGUAAUGGUAACGCGUUUCCCUCCUAAGGAGAAGAUUGCGGGUUCGAGUCCCGUAUGGAUCG [G6U C27U C46U C66U A70U] | -0.19
19 | ACUCCGUUGGCGUAAUGGUAACGCGUUUCCCUCCUAAGGAGACGACUGCGGGUUCGAGUCCCGUACGGGAUG [G1A U2C C27U A43C A69G C71U] | -0.173

Row | Variant | yeast fitness (ln)
20 | GCUCCGUUGGCGUAAUGGUAACGCGUUUCCCUCCUAAGGAGAAGAUUGCGGGUUCGAGUCCCGUAUGGAUUG [U2C C27U C46U C66U A70U C71U] | -0.199
21 | GCUCCGUUGGCGUAAUGGUAACGCGUCUCCCUCCUAAGGAGAAGACUGCGGGUUCGAGUCCCGUAAGGAGCG [U2C C66A A70G] | -0.11
22 | GGUCCUUUGGCGUAAUGGUAACGCGUCUCCCUCCUAAGGAGAAGAUUGCGGGUUCGAGUCCCGUAUGGAAUG [U2G G6U C46U C66U C71U] | -0.2
23 | GCUCCGUUGGCGUAAUGGUAACGCGUCUCCCUCCUAAGGAGAAGACUGCGGGUUCGAGUCCCGUACGGGAUG [U2C A69G C71U] | -0.158
24 | ACUCCUUUGGCGUAAUGGUAACGCGUCUCCCUCCUAAGGAGAAGACUGCGGGUUCGAGUCCCGUAAGGAGCG [G1A U2C G6U C66A A70G] | -0.0212
25 | ACUCCGUUGGCGUAAUGGUAACGCGUUUCCCUCCUAAGGAGAAGAUUGCGGGUUCGAGUCCCGUACGGAACG [G1A U2C C27U C46U] | -0.00588
26 | AGUCCGUUGGCGUAAUGGUAACGCGUUUCCCUCCUAAGGAGAAGACUGCGGGUUCGAGUCCCGUACGGAGCG [G1A U2G C27U A70G] | -0.142
27 | GGUCCAUUGGCGUAAUGGUAACGCGUCUCCCUCCUAAGGAGAAGACUGCGGGUUCGAGUCCCGUACGGGAUG [U2G G6A A69G C71U] | -0.113
28 | GCUCCGUUGGCGUAAUGGUAACGCGUCUCCCUCCUAAGGAGACGAUUGCGGGUUCGAGUCCCGUAUGGAUCG [U2C A43C C46U C66U A70U] | -0.0497
29 | AUUCCUUUGGCGUAAUGGUAACGCGUCUCCCUCCUAAGGAGAAGACUGCGGGUUCGAGUCCCGUAAGGAUUG [G1A G6U C66A A70U C71U] | -0.159
30 | AUUCCAUUGGCGUAAUGGUAACGCGUUUCCCUCCUAAGGAGACGACUGCGGGUUCGAGUCCCGUACGGGAUG [G1A G6A C27U A43C A69G C71U] | -0.598
31 | AGUCCUUUGGCGUAAUGGUAACGCGUCUCCCUCCUAAGGAGACGAUUGCGGGUUCGAGUCCCGUACGGGGUG [G1A U2G G6U A43C C46U A69G A70G C71U] | -0.345
32 | GGUCCGUUGGCGUAAUGGUAACGCGUCUCCCUCCUAAGGAGACGAUUGCGGGUUCGAGUCCCGUAAGGAAUG [U2G A43C C46U C66A C71U] | -0.148
33 | GCUCCUUUGGCGUAAUGGUAACGCGUUUCCCUCCUAAGGAGAAGAUUGCGGGUUCGAGUCCCGUAUGGAGCG [U2C G6U C27U C46U C66U A70G] | -0.0763
34 | AUUCCGUUGGCGUAAUGGUAACGCGUCUCCCUCCUAAGGAGAAGACUGCGGGUUCGAGUCCCGUAAGGAAUG [G1A C66A C71U] | -0.113
35 | AUUCCAUUGGCGUAAUGGUAACGCGUUUCCCUCCUAAGGAGAAGACUGCGGGUUCGAGUCCCGUAAGGAGUG [G1A G6A C27U C66A A70G C71U] | -0.473
36 | GCUCCAUUGGCGUAAUGGUAACGCGUCUCCCUCCUAAGGAGACGACUGCGGGUUCGAGUCCCGUAAGGGGUG [U2C G6A A43C C66A A69G A70G C71U] | -0.218
37 | AUUCCAUUGGCGUAAUGGUAACGCGUUUCCCUCCUAAGGAGAAGAUUGCGGGUUCGAGUCCCGUAUGGGUUG [G1A G6A C27U C46U C66U A69G A70U C71U] | -0.436
38 | GCUCCUUUGGCGUAAUGGUAACGCGUCUCCCUCCUAAGGAGAAGAUUGCGGGUUCGAGUCCCGUAUGGGAUG [U2C G6U C46U C66U A69G C71U] | -0.221
